Experimental data as given in ChEMBL document CHEMBL4400539, “Discovery of a Novel Chemotype of Histone Lysine Methyltransferase EHMT1/2 (GLP/G9a) Inhibitors: Rational Design, Synthesis, Biological Evaluation, and Co-crystal Structure” (J Med Chem, 2019).
Activity calls are given as the source filed them. The rule behind the calls is not given here.

Assays:
[1] = biological target: DNA (cytosine-5)-methyltransferase 3B (Homo sapiens) (UniProt Q9UBC3); assay: Inhibition of N-terminal GST-tagged recombinant full length human DNMT3b (2 to 853 residues) using bacteriophage lambda DNA as substrate preincubated for 20 mins followed by [3H]-SAM and measured after 60 mins by scintillation counting
[2] = Chemical stability of the compound in PBS buffer after 72 hrs by HPLC analysis; format: physicochemical
Summary of the method: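 Stability checked by HPLC after exposure to PBS over 72 h.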

MCF7 = assay: Cytotoxicity against human MCF7 cells assessed as reduction in cell viability at 0.05 to 50 uM after 24 hrs by MTT assay; format: cell-based; conditions: mcf7, 24 h
Summary of the method: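 MCF-7, MDA-MB-231 and U-343 cells exposed 24, 48 and 72 h to 0.05, 0.5, 5 and 50 μM compound; viability by MTT reduction to formazan versus vehicle; mean ± SD of at least three independent experiments.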

[3] = biological target: T1, Histone-lysine N-methyltransferase EHMT1 (Homo sapiens) (UniProt Q9H9B1); assay: Inhibition of recombinant human GLP at 10 uM using biotinylated-Histone H3 peptide (1 to 21 residues) after 30 mins by AlphaLISA assay relative to control
T1 sequence (whole entry): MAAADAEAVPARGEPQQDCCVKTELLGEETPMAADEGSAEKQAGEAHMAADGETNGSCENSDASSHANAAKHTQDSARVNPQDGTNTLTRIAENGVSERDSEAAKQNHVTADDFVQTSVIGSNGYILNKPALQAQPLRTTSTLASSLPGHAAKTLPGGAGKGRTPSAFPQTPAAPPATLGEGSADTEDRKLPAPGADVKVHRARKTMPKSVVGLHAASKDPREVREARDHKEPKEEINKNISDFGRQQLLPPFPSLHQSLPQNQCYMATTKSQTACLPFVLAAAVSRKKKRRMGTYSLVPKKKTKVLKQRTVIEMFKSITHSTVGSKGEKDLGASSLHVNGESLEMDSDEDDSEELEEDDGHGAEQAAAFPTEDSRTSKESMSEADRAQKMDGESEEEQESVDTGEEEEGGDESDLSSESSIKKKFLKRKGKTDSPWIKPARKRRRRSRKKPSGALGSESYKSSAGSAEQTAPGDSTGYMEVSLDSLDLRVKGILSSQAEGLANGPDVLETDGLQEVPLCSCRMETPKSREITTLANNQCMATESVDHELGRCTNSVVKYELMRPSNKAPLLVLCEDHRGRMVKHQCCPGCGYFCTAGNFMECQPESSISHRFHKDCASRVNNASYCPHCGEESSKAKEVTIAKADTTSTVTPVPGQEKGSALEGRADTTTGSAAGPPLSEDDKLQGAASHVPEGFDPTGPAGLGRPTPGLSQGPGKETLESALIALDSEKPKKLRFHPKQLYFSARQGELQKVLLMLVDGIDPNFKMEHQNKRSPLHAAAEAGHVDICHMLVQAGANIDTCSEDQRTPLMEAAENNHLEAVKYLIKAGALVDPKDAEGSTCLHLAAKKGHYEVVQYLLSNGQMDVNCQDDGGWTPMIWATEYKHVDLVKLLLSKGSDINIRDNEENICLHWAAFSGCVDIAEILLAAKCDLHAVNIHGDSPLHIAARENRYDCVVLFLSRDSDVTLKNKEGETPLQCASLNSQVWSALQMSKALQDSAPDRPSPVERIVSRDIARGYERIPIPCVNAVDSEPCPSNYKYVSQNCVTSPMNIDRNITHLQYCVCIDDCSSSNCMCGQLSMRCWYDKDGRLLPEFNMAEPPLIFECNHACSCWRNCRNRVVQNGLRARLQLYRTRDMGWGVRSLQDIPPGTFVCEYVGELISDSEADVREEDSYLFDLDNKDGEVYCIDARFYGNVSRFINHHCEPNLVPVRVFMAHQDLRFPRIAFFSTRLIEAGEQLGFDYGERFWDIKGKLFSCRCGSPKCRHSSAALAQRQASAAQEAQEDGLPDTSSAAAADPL

[4] = biological target: T2, Histone-lysine N-methyltransferase EHMT2 (Homo sapiens, UniProt Q96KQ7); assay: Binding affinity to human His-tagged G9a expressed in Escherichia coli Rosetta (DE3) after 30 mins by MST binding assay
T2 sequence (Q96KQ7 whole entry): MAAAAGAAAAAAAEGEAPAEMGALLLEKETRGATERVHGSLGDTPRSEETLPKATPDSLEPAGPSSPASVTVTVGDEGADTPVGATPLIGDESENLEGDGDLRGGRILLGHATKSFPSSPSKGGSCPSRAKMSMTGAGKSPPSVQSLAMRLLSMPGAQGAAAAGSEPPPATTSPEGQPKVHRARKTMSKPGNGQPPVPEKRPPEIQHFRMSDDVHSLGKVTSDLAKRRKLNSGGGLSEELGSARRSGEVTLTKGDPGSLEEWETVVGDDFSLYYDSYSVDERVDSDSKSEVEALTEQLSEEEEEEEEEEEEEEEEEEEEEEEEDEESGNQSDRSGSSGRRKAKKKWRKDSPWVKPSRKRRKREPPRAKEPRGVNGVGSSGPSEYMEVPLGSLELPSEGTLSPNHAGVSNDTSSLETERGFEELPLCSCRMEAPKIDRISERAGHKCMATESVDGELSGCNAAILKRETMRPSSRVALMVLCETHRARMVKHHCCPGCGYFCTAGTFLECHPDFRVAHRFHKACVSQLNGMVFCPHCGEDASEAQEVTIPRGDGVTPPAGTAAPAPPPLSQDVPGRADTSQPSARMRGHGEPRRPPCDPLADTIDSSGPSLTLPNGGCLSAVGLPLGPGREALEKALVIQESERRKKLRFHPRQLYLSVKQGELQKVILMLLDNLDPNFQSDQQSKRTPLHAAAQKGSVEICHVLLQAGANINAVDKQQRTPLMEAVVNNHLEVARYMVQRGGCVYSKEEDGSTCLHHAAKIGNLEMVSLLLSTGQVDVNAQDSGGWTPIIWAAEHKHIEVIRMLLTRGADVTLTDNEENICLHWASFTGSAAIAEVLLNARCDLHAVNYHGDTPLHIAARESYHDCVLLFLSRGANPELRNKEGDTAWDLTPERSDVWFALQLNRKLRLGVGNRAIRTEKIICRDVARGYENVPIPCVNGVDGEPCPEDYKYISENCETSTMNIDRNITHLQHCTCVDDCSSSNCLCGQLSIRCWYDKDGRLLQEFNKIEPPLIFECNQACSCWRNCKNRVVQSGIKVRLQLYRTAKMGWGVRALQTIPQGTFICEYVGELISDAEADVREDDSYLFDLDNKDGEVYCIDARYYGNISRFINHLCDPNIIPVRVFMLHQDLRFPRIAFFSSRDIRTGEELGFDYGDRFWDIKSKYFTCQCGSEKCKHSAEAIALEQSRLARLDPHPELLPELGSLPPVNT

[5] = biological target: Histone acetyltransferase p300 (Homo sapiens) (UniProt Q09472); assay: Inhibition of recombinant human P300 at 10 to 25 uM using biotinylated-Histone H4 peptide (1 to 21 residues) as substrate preincubated for 30 mins followed by substrate addition and measured after 60 mins in presence of SAM by AlphaLISA assay relative to control
Histone acetyltransferase p300 (Homo sapiens), sequence (Q09472 whole entry, the tested form may be a part): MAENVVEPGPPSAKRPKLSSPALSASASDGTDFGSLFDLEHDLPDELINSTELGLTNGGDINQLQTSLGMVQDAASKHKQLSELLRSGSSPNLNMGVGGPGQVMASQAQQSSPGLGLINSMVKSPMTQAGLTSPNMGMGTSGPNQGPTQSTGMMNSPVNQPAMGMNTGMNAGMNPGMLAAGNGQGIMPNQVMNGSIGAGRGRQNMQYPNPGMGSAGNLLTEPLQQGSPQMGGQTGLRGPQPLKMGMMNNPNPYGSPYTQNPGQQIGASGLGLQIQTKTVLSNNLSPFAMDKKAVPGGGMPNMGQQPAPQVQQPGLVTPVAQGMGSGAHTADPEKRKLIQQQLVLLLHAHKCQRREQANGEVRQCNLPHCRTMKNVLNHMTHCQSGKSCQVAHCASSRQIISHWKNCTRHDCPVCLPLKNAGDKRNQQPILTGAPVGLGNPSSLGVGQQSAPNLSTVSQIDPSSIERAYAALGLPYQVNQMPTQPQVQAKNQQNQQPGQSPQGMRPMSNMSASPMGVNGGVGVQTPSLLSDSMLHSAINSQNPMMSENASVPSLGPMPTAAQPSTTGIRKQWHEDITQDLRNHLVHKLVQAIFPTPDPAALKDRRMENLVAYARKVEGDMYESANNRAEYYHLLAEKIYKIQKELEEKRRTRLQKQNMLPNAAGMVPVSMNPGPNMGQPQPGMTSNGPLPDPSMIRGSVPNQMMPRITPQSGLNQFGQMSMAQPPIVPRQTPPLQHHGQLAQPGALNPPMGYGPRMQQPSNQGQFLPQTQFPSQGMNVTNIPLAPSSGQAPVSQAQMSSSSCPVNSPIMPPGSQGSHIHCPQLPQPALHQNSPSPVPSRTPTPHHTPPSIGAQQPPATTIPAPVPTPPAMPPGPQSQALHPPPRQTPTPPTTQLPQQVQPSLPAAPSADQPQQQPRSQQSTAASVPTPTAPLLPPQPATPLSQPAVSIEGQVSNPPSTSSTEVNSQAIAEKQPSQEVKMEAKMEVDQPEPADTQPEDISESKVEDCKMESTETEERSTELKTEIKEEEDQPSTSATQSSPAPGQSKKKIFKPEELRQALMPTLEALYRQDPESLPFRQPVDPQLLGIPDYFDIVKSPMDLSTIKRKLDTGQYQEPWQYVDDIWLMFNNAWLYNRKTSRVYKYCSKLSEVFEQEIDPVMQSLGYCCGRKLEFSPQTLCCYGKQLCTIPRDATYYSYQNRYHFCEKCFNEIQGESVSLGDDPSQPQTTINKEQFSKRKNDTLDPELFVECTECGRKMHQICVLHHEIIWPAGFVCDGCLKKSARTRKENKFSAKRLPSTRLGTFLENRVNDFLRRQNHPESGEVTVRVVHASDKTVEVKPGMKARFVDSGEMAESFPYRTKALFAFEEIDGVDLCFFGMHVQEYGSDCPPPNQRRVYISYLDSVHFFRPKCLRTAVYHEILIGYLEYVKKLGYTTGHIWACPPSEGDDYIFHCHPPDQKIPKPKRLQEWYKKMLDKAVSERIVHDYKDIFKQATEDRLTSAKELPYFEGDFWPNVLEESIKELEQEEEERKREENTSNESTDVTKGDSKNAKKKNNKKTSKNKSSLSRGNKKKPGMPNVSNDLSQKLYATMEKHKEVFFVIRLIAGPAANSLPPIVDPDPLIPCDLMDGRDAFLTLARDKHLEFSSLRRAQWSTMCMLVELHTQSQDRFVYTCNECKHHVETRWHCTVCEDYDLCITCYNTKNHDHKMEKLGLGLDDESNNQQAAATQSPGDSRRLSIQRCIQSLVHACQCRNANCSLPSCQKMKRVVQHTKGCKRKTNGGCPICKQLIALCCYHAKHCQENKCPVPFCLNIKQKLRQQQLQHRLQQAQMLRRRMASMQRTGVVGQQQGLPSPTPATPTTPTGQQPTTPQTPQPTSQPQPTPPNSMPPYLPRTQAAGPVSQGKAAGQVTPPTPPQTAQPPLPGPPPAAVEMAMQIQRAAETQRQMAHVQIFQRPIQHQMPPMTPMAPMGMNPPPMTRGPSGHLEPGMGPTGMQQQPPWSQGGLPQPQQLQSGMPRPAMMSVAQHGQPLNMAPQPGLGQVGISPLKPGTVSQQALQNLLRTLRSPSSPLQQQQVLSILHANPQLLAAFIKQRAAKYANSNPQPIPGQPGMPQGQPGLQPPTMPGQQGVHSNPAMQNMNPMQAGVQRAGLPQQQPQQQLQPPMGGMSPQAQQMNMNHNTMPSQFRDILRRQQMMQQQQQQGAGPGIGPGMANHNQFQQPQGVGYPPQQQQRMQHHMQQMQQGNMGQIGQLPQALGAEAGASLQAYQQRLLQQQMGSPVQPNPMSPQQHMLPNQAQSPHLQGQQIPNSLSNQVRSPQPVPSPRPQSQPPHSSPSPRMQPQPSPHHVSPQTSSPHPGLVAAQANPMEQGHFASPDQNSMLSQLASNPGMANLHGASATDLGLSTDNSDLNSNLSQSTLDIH

inhibition [1]: inactive
Stability [2]: Stable
inhibition [3]: 95%
Kd [4]: 1130 nM
inhibition [5]: inactive
SMILES: COc1cc2c(cc1OCCCN1CCCC1)N=C(C1CCCCC1)CN=C2NC1CCN(C(C)C)CC1
Activity (MCF7): Non-Toxic
